Drawing on the array DNA melting data of Ke et al. (doi:10.1101/2024.01.08.574731), this text covers folding enthalpy and Tm for 73 sequences.

A short description of series [1]: folding enthalpy; higher = less favourable; fluorescence melt of hairpins on a sequencing array, two-state fit. Conditions: sodium 0.088 M. The procedure, abridged:
(§1)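 Two-state fits, bootstrapped, provided melting temperature and folding enthalpy from Cy3 fluorescence normalised to pre-quench Cy3 and to control constructs. Library hairpins with annealed Cy3 and quencher oligos were imaged on a sequenced MiSeq flow cell in 50 mM Na-HEPES pH 8.0, 25 mM NaCl, at 2.5 °C intervals up to 60 °C. Four replicates were combined with inverse-variance weighting. A 9.35 °C upward shift was applied to fitted temperatures to match UV melts.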

A short description of series [2]: melting temperature; fluorescence melt of hairpins on a sequencing array, two-state fit, raised by 9.35 °C to match UV melts. Conditions: sodium 0.088 M. The procedure, abridged: as §1

As to GGGTACGAAAGTAACCC ((((((....))).))), the folding enthalpy in series [1] is -26.9 kcal/mol. In addition, the Tm in series [2] came to 54.3 °C.
Taken in the same sequence, the figures for GGGTACGAAAGTAACCCC ((((((....)))..))) were -21.9 kcal/mol and 54.2 °C.
Turning to GGGTACGAAAGTACTCCC ((((((....)))..))), in series [1], the folding enthalpy was -13.4 kcal/mol. Besides, the Tm in series [2] is 45.6 °C.
For GGGTACGAAAGTATGCCC ((((((....)))..))), the folding enthalpy in series [1] was -16 kcal/mol. In addition, in series [2], the Tm was determined as 37.3 °C.
Take GGGTACGGAAACATACCC (((((.(....).))))): the folding enthalpy in series [1] was -33.1 kcal/mol. Also, the Tm in series [2] came out at 40.2 °C.
Turning to GGGTACGGAAACGCACCC ((((.((....)).)))), the folding enthalpy in series [1] is -49.4 kcal/mol. The Tm in series [2] is 52.3 °C.
Take GGGTAGACGAAAGTCCCC (((..(((....)))))): the folding enthalpy in series [1] was -18.6 kcal/mol. Also, the Tm in series [2] was 46.5 °C.
GGGTAGGGAAACCTATCC ((.((((....)))).)): in series [1], the folding enthalpy was -29.7 kcal/mol. In addition, the Tm in series [2] is 46.6 °C.
The matching figures for GGGTAGTCGAAAGACCCC (((..(((....)))))): -20.5 kcal/mol and 45.4 °C.
On to GGGTATCCGAAAGGACCC (((..(((....)))))), for which the folding enthalpy in series [1] is -18.6 kcal/mol. Also, the Tm in series [2] came out at 43.9 °C.
In the case of GGGTATGGAAACACACCC ((((.((....)).)))), the folding enthalpy in series [1] is -29.8 kcal/mol. The Tm in series [2] stood at 42.8 °C.
For the sequence GGGTCACGAAAGTGCCCC (((.(((....))).))), the folding enthalpy in series [1] is -27.4 kcal/mol. For the same sequence, the Tm in series [2] came out at 63 °C.
In the case of GGGTCAGGAAACTGACTC (.(((((....))))).), the folding enthalpy in series [1] is -30.7 kcal/mol. The Tm in series [2] amounted to 51.8 °C.
The matching figures for GGGTCATCGAAAGATCCC (((..(((....)))))): -20.3 kcal/mol and 34.5 °C.
As for GGGTCCCCGAAAGGGCCC (((..(((....)))))), the folding enthalpy in series [1] is -23.1 kcal/mol. For the same sequence, in series [2], the Tm came out at 56 °C.
The matching figures for GGGTCCGAAAGGATCCC ((((((....))).))): -31.5 kcal/mol and 60.1 °C.
For GGGTCCGGAAACAGACCC (((((.(....).))))), in series [1], the folding enthalpy is -44.5 kcal/mol. Also, the Tm in series [2] was 49.5 °C.
Consider GGGTCCGGAAACGGGTCC ((..(((....)))..)), for which the folding enthalpy in series [1] was -27.6 kcal/mol. For the same sequence, the Tm in series [2] stood at 50.1 °C.
For the sequence GGGTCGGCGAAAGCCCCC (((..(((....)))))), the folding enthalpy in series [1] is -13.9 kcal/mol. The Tm in series [2] was 46.1 °C.
The matching figures for GGGTCGGGAAACCAACCC ((((.((....)).)))): -35.2 kcal/mol and 47.1 °C.
The matching figures for GGGTCGGGAAACTGACCC (((((.(....).))))): -51.9 kcal/mol and 57.5 °C.
In the case of GGGTCGTCGAAAGACCCC (((..(((....)))))), in series [1], the folding enthalpy is -21.6 kcal/mol. In addition, the Tm in series [2] is 52.6 °C.
The matching figures for GGGTCTGCGAAAGCACCC (((..(((....)))))): -17.5 kcal/mol and 44.2 °C.
Take GGGTCTGGAAACAGGTCC ((..(((....)))..)): the folding enthalpy in series [1] is -27.8 kcal/mol. The Tm in series [2] was 39.9 °C.
The matching figures for GGGTCTGGAAACGGACTC (.(((.(....).))).): -28.3 kcal/mol and 37.5 °C.
The matching figures for GGGTGACCGAAAGGTCCC (((..(((....)))))): -12.5 kcal/mol and 51.6 °C.
The matching figures for GGGTGAGAAATCACCC ((((((....)))))): -37.1 kcal/mol and 61.6 °C.
As to GGGTGAGGAAACCCACCC (((((.(....).))))), in series [1], the folding enthalpy was -50.9 kcal/mol. Moreover, in series [2], the Tm was 51.7 °C.
Taken in the same sequence, the figures for GGGTGAGGAAACTTGCCC (((..((....))..))) were -22.9 kcal/mol and 43.5 °C.
Turning to GGGTGCACGAAAGTGCCC (((..(((....)))))), in series [1], the folding enthalpy is -12.9 kcal/mol. Also, in series [2], the Tm amounted to 52.6 °C.
In the case of GGGTGCCGAAAGGCTCCC (((.(((....))).))), the folding enthalpy in series [1] was -20.6 kcal/mol. For the same sequence, in series [2], the Tm was found to be 69.1 °C.
In the case of GGGTGCGAAAGCAGACCC ((((((....)))..))), the folding enthalpy in series [1] was -20.4 kcal/mol. Moreover, the Tm in series [2] was determined as 54.7 °C.
For GGGTGCGAAAGCAGTCCC ((((((....)))..))), the folding enthalpy in series [1] was -14.6 kcal/mol. Also, the Tm in series [2] came to 50.5 °C.
Taken in the same sequence, the figures for GGGTGCGCGAAAGCGCCC (((..(((....)))))) were -10.8 kcal/mol and 55.5 °C.
For GGGTGCGGAAACGCATCC ((.((((....)))).)), the folding enthalpy in series [1] was -29.8 kcal/mol. Also, the Tm in series [2] came to 64.7 °C.
Take GGGTGGAAACACCC (((((....))))): the folding enthalpy in series [1] was -28.2 kcal/mol. In addition, the Tm in series [2] was found to be 63.5 °C.
Regarding GGGTGGGGAAACCTACCC ((((.((....)).)))), the folding enthalpy in series [1] was -41.4 kcal/mol. Besides, the Tm in series [2] stood at 54.5 °C.
Consider GGGTGGGGAAACTCACCC (((((.(....).))))), for which, in series [1], the folding enthalpy was -49.8 kcal/mol. In addition, the Tm in series [2] is 55.4 °C.
For GGGTGGGGAAACTCGCCC (((.(.(....).).))), the folding enthalpy in series [1] is -30.9 kcal/mol. Also, the Tm in series [2] was determined as 47.6 °C.
For the sequence GGGTGGTCGAAAGACCCC (((..(((....)))))), the folding enthalpy in series [1] was -15.8 kcal/mol. For the same sequence, the Tm in series [2] stood at 53.4 °C.
Regarding GGGTGTGGAAACACGCTC (.(.(((....))).).), the folding enthalpy in series [1] was -17.8 kcal/mol. For the same sequence, the Tm in series [2] was 56.7 °C.
Taken in the same sequence, the figures for GGGTGTGGAAACGCACTC (.(((.(....).))).) were -24 kcal/mol and 47.9 °C.
For GGGTGTTCGAAAGAACCC (((..(((....)))))), in series [1], the folding enthalpy is -16.7 kcal/mol. Moreover, the Tm in series [2] was 52 °C.
For GGGTTAACGAAAGTTCCC (((..(((....)))))), in series [1], the folding enthalpy is -21.2 kcal/mol. Also, the Tm in series [2] is 37.4 °C.
With GGGTTAGAAATAACCC ((((((....)))))), the folding enthalpy in series [1] is -36.4 kcal/mol. In addition, the Tm in series [2] was determined as 53.1 °C.
Taken in the same sequence, the figures for GGGTTAGCGAAAGCTCCC (((..(((....)))))) were -23.7 kcal/mol and 41.8 °C.
Taken in the same sequence, the figures for GGGTTAGGAAACTAACCC (((((((....))))))) were -47.6 kcal/mol and 61.3 °C.
For GGGTTAGGAAACTGACTC (.((.((....)).)).), the folding enthalpy in series [1] is -12.3 kcal/mol. The Tm in series [2] was 27.7 °C.
Consider GGGTTCACGAAAGTGCCC (((..(((....)))))), for which the folding enthalpy in series [1] is -19.6 kcal/mol. The Tm in series [2] turned out to be 41.2 °C.
The matching figures for GGGTTCCGAAAGGATCCC (((.(((....))).))): -42.1 kcal/mol and 55.9 °C.
With GGGTTCGAAAGAACACCC ((((((....)))..))), the folding enthalpy in series [1] was -11.8 kcal/mol. In series [2], the Tm turned out to be 55.1 °C.
As for GGGTTCGAAAGAACCCCC ((((((....)))..))), the folding enthalpy in series [1] is -9.24 kcal/mol. Further, the Tm in series [2] came to 68.2 °C.
Regarding GGGTTCGAAAGAATCCCC ((((((....)))..))), the folding enthalpy in series [1] is -15.9 kcal/mol. Moreover, the Tm in series [2] was 50.6 °C.
Taken in the same sequence, the figures for GGGTTCGAAAGAATGCCC ((((((....)))..))) were -21.1 kcal/mol and 35.3 °C.
Taken in the same sequence, the figures for GGGTTCGAAAGAATTCCC ((((((....)))..))) were -20.4 kcal/mol and 33.8 °C.
In the case of GGGTTCGGAAACGAGTCC ((..(((....)))..)), in series [1], the folding enthalpy was -25.4 kcal/mol. Further, the Tm in series [2] was determined as 37.7 °C.
In the case of GGGTTCGGAAACGGATCC ((.(.((....)).).)), the folding enthalpy in series [1] is -27.2 kcal/mol. For the same sequence, the Tm in series [2] stood at 40.2 °C.
Taken in the same sequence, the figures for GGGTTCTCGAAAGAGCCC (((..(((....)))))) were -26.5 kcal/mol and 48.1 °C.
The matching figures for GGGTTGCCGAAAGGCCCC (((..(((....)))))): -14.5 kcal/mol and 48.4 °C.
The matching figures for GGGTTGGGAAACCGACCC ((((.((....)).)))): -45.4 kcal/mol and 58.4 °C.
GGGTTGGGAAACTAACCC (((((.(....).))))): the folding enthalpy in series [1] was -40.6 kcal/mol. Further, the Tm in series [2] was determined as 50.6 °C.
For the sequence GGGTTGTCGAAAGACCCC (((..(((....)))))), the folding enthalpy in series [1] is -20.5 kcal/mol. Further, the Tm in series [2] was 42.7 °C.
Regarding GGGTTTCGAAAGAAGCCC (((.(((....))).))), in series [1], the folding enthalpy is -44.4 kcal/mol. Besides, in series [2], the Tm came out at 57.1 °C.
Taken in the same sequence, the figures for GGGTTTGGAAACGAATCC ((.((.(....).)).)) were -25.1 kcal/mol and 34.6 °C.
The matching figures for GGTAAACGAAAGTTACC (((.(((....)))))): -25.6 kcal/mol and 46 °C.
Taken in the same sequence, the figures for GGTAAAGGAAACTTTATC (.(((((....))))).) were -18.7 kcal/mol and 30.5 °C.
On to GGTAACCGAAAGGTACC (((.(((....)))))), for which the folding enthalpy in series [1] was -19.4 kcal/mol. For the same sequence, in series [2], the Tm came out at 51.1 °C.
Consider GGTAACGAAAGTTAAACC ((((((....)))..))), for which the folding enthalpy in series [1] was -16.1 kcal/mol. For the same sequence, in series [2], the Tm was determined as 32.3 °C.
Consider GGTAACGAAAGTTGGACC ((((((....)))..))), for which the folding enthalpy in series [1] is -15.5 kcal/mol. Further, the Tm in series [2] was 26.8 °C.
GGTAAGTCGAAAGACACC (((..(((....)))))): the folding enthalpy in series [1] is -17.9 kcal/mol. Besides, the Tm in series [2] worked out at 37.3 °C.
For the sequence GGTAATGGAAACATCACC (((.(((....))).))), in series [1], the folding enthalpy was -18.2 kcal/mol. The Tm in series [2] turned out to be 30.7 °C.
Take GGTAATGGAAACATTATC (.(((((....))))).): the folding enthalpy in series [1] is -26.8 kcal/mol. For the same sequence, the Tm in series [2] is 35.7 °C.
The matching figures for GGTAATGGAAACGTTACC (((((.(....).))))): -40.4 kcal/mol and 45 °C.
